# Screens as filed in PubChem BioAssay.
# This is a sample that favours compounds with a hit; in the whole collection about 4% have one here.
# FAK blocker: inhibitors of human focal adhesion kinase; Q05397; actives 0.84% (n = 97,000); inhibition, %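 (tested at 7 µM)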; biochemical FAK kinase activity assay; AID 727; in the data active = inhibition above about 19%;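 note: 0% = DMSO and 100% = reference compound high control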
# ERa coact inh: blocks coactivator binding to human estrogen receptor alpha. actives 1.7% (n = 86,000). TR-FRET ER-alpha LBD / SRC-1 peptide, estradiol-bound. AID 629. inhibition, % at 25.6 µM; in the data active = inhibition above about 50%;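 note: 0% = receptor plus peptide control and 100% = peptide only without receptor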
# ERb coact inh: blocks coactivator binding to human estrogen receptor beta; actives 1.3% (n = 86,000); AID 633; Q92731; inhibition, % at 25.6 µM; TR-FRET ER-beta LBD / SRC1-Cy5 peptide binding; receptor agonist-loaded with 1 µM estradiol;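 active = compounds whose percent inhibition of the receptor-coactivator binding signal exceeds about 50% in the single-dose screen, limit read from the data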;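 note: 0% = receptor plus peptide wells without compound and 100% = peptide-only wells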
# Target sequence (Q92731 whole entry, looked up, the tested form may be a part): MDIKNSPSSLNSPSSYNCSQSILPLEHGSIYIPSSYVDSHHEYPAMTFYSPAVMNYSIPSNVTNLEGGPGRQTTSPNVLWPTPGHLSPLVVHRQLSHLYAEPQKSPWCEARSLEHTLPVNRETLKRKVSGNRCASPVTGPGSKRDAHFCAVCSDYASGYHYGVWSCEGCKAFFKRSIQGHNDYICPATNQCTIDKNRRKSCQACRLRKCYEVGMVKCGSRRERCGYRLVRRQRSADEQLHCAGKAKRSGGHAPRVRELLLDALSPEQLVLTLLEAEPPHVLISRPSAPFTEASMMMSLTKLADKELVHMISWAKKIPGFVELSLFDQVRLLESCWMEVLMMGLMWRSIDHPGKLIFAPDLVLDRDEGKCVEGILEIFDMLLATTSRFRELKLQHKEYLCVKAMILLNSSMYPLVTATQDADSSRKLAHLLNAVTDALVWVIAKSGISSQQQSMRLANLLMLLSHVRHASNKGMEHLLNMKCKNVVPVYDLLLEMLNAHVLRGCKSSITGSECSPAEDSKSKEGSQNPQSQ
# Rev-RRE block: HIV Rev-RRE protein-RNA interaction inhibition; inhibition, % at 8 µM; P05866; Rev peptide-RRE RNA binding, FRET; actives 0.79% (n = 97,000);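 active = inhibition above the screen-wide mean plus 3 SD, cut at about 35% in these data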;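 note: 0% = median DMSO wells and 100% = median Neomycin B control wells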
# Target sequence (P05866 whole entry, looked up): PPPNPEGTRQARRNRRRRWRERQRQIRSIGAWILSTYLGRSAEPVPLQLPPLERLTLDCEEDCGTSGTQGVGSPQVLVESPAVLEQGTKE
#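 Test system: labelled RRE RNA duplex and labelled Rev peptide. Times: 5 min compound–RNA preincubation, then 15 min with peptide, 25 °C. Doses: single-dose 8 µM. Measured by: FRET, excitation 480 nm, emission 540 nm donor and 671 nm acceptor. Measure: % inhibition of FRET ratio versus controls.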
# ERa SRC1 pot: ER-alpha (human) coactivator binding potentiation | AID 639 | coactivator binding (% of control), % at 25.6 µM | actives 1.3% (n = 86,000) | P03372 | TR-FRET ERalpha-LBD/SRC-Cy5 coactivator binding, 2 h; 100 = basal binding, no effect; in the data active = activity above about 200%;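 note: binding measured in presence of low estradiol as agonist stimulus; 0% = peptide alone without receptor and 100% = receptor with peptide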
# Smad3 inh: inhibitors of human Smad3 transcription factor binding. P84022. TR-FRET Smad3/Dy647-FoxH1 peptide binding, europium anti-His. inhibition, % at 25 µM. actives 0.29% (n = 88,000);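 active = compounds that reduce the energy-transfer binding signal between the protein and its labelled peptide by more than half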;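 note: 0% = Smad3 plus labelled peptide maximal FRET and 100% = peptide-only background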
# An asterisk follows results filed as active; · = no result given; [ ] = another dose, or the depositor's remark.
SMILES,FAK blocker,ERa coact inh,ERb coact inh,Rev-RRE block,ERa SRC1 pot,Smad3 inh
Cc1ccc2c(c1)N(CC(=O)NC1CCCc3ccccc31)C(=O)CO2 (stereo not given),3,67*,17,-1,93,-4
COCCn1c(C)cc(C(=O)COC(=O)c2cc3c(s2)CCC3)c1C,18,76*[fluorescence artefact?],66*,-8,50,1
Cc1cc(/C=C2\SC(=S)NC2=O)c(C)n1C,-1,·,·,54*,·,·
COc1ccc(-c2ccc(C3C(C#N)=C(N)Oc4n[nH]c(C)c43)o2)cc1 (stereo not given),5,-20,-13,52*,94,-2
COc1cc(C(=O)Nc2nc3ccc4nc(C)sc4c3s2)cc(OC)c1OC,-2,27,28,-4,145,-4
Nc1nc(N)c2[nH]cnc2n1 (tested in a mixture with another compound),·,·,·,·,·,-3
COc1cc2nncc(SCc3ccc(Cl)c(Cl)c3)c2cc1OC,·,·,·,·,·,-16
Cc1cccc(Nc2cc(Cl)nc(SCC(=O)O)n2)c1C,·,·,·,·,·,8
Cc1cc(C)cc(NC(=O)Cn2c(=O)oc3cc(S(=O)(=O)N4CCC(C)CC4)ccc32)c1,4,89*[fluorescence artefact?],54*[fluorescence artefact?],15,26,-7
Cc1nc(SCC(=O)Nc2ccc(C)c(F)c2)c2oc3ccccc3c2n1,-82,-35,-38,0,840*[fluorescence artefact?],17
CSc1nsc(/C=C/Nc2ccc(Cl)cc2)c1C#N,5,·,·,42*,·,·
Cc1ccc(S(=O)(=O)N2CCCCC2)cc1C(=O)Nc1ncn[nH]1,·,55*,59*,·,36,11
O=C(c1ccco1)N1CCN(C2CC(=O)N(c3ccccc3)C2=O)CC1 (stereo not given),1,-2,-9,-5,101,19
O=C(O)C[C@@H](C(=O)O)C1c2ccccc2-c2ccccc21,·,·,·,·,·,7
C=CCn1c(C)c(C(C)=O)c(N2CCN(c3ccccc3)CC2)nc1=S,-4,-8,7,82*[fluorescence artefact?],98,5
Cc1ccsc1/C=N/NC(=O)c1sccc1C,6,·,·,0,·,·
Cc1nn(C(=O)c2cccs2)c(C)c1CN1C(=O)c2ccccc2C1=O,3,6,-13,2,128,2
CC(=O)Nc1ccc(S(=O)(=O)NC(C(=O)O)C(C)C)cc1 (stereo not given),1,-12,66*[fluorescence artefact?],2,105,0
COc1ccccc1-n1cnnc1SCC(=O)Nc1cc(C(C)(C)C)nn1-c1ccccc1,6,4,6,12,121,-4
Cc1onc(-c2c(F)cccc2Cl)c1C(=O)OCC(=O)NCc1ccco1,2,52*,33,1,79,11
CN1C(=O)c2cccc(NCCCCCCN3C(=O)c4ccccc4C3=O)c2C1=O,0,11,11,30,112,-10
CCOC(=O)c1cccc(NC(=O)COC)c1,0,-3,-2,9,97,-1
COc1ccc(OC)c(N(CC(N)=O)S(=O)(=O)c2ccc(OC)c(OC)c2)c1,-1,2,-7,2,99,-8
CCOc1ccc(N=C2NC(=O)S/C2=C\c2ccc(N(C)C)cc2)cc1,19,·,·,118*[fluorescence artefact?],·,·
O=C(NCCN1CCCCCC1)C1CCC(CNS(=O)(=O)c2cccc3cccnc23)CC1 (stereo not given),5,60*[fluorescence artefact?],33,6,75,10
SMILES,FAK blocker,ERa coact inh,ERb coact inh,Rev-RRE block,ERa SRC1 pot,Smad3 inh
NC(=O)c1ccsc1NC(=O)c1ccc(S(=O)(=O)N2CCCCC2)cc1,10,19,15,12,94,3
Nc1ccc(C(=O)Nc2ccco2)cc1,-2,-12,0,3,100,9
CC(C)NC(=O)c1ccc2c(=O)n(Cc3ccco3)c(=S)[nH]c2c1,-6,0,-2,4,115,-7
CC(Oc1ccc(Cl)cc1Cl)C(=O)N/N=C1\CCCc2ccccc21 (stereo not given),-1,·,·,9,·,·
NC(=S)n1[nH]c(-c2ccc([N+](=O)[O-])cc2)c(N=Nc2ccc(O)cc2)c1=O,0,92*,38,8,25,6
CC1=NC(=O)C(N=Nc2cccc3ccccc23)N1c1ccccc1 (stereo not given),-6,-4,3,10,106,-9
CCNc1nc(CC)nc2c1oc1ccccc12,5,-19,-13,1,96,5
Cc1cc(Cl)ccc1OCC(=O)OC(C)C(=O)N(C)C (stereo not given),2,51*,57*,0,60,0
O=C(COC(=O)[C@H](Cc1ccccc1)NS(=O)(=O)c1ccccc1F)NC1CCCCC1,0,·,·,5,·,·
COc1ccccc1Cn1c(=O)c2ccccc2n2c(SCc3csc(C)n3)nnc12,·,1,1,·,125,-3
CC(=O)Nc1ccc(NC(=O)C2CCCN(c3ncccn3)C2)cc1 (stereo not given),-1,-9,-3,-1,88,-7
CC(=C1C(=O)c2ccccc2C1=O)N1CCN(Cc2ccccc2)CC1,0,0,-2,4,714*[fluorescence artefact?],0
Cc1cc(=S)[nH]c2ccccc12,3,0,4,6,85,13
CN1CCc2c(sc3c2c(=O)n(-c2ccccc2)c2nnc(SCc4ccc(Cl)cc4)n32)C1,12,31,12,9,314*,2
O=C(c1cc2sccc2n1Cc1ccccc1)N1CCCc2ccccc21,1,-7,-3,12,127,-3
O=C(c1ccc2c(=O)n3c(nc2c1)CCCCC3)N1CCN(C(c2ccccc2)c2ccccc2)CC1,3,·,·,-9,·,·
Cc1ccc(OCc2ccoc2C(=O)O)cc1C,1,62*,66*,2,32,16
CCCCn1c(/N=C/c2ccc(N(C)C)cc2)nc2ccccc21,0,-7,-2,37*,90,-3
O[C@@H](COc1cccc2ccccc12)CN1CCOCC1,·,·,·,·,·,-4
O=C(O)/C(=C\c1ccncc1)c1cccc2ccccc12,·,·,·,·,·,7
CCOC(=O)C1=C(O)/C(=C\c2ccc(CNC(=O)C(=O)Nc3ccc(C)c(C)c3)o2)N=C1C,-1,72*,55*,6,115,18
Cc1nn(CC(=O)NCc2ccccc2)c(=O)c2ccccc12,0,-19,-20,5,99,6
CCOC(=O)c1c(C)[nH]c(C)c1C(=O)COc1ccc(NC(=O)c2ccco2)cc1,10,45,54*[fluorescence artefact?],7,47,5
Cc1cccc2cc(C(c3nnnn3C(C)(C)C)N(Cc3ccco3)CC3CCCO3)c(=O)[nH]c12 (stereo not given),-6,57*,66*[fluorescence artefact?],7,54,8
N[C@@H](CC1=CS(=O)(=O)c2ccc(Cl)cc21)C(=O)O,·,·,·,·,·,77*
SMILES,FAK blocker,ERa coact inh,ERb coact inh,Rev-RRE block,ERa SRC1 pot,Smad3 inh
Cc1nnc(Oc2ccccc2)c2ccccc12,-7,6,-4,7,140,11
COc1ccc(Cl)cc1NC(=O)CSc1ncnc2c1oc1ccccc12,·,38,16,·,230*,2
O=C(CSc1nnc(-c2ccco2)n1-c1ccccc1)N1CCN(C(=O)c2ccco2)CC1,-2,-22,-4,8,521*[fluorescence artefact?],21
COCCCn1c2nc3ccccc3nc2c2c(=O)n(Cc3ccc(Cl)cc3)cnc21,-2,56*[fluorescence artefact?],38,8,104,6
OC1(C(O)(c2ccc(-c3ccccc3)cc2)c2ccc(-c3ccccc3)cc2)CCCCC1,·,·,·,·,·,41
c1ccc(-c2nc3ccccc3nc2N2CCOCC2)cc1,0,1,-2,2,112,-16
O=C(Nc1nc(-c2ccc(S(=O)(=O)N3CCCC3)cc2)cs1)C1COc2ccccc2O1 (stereo not given),2,-15,-4,1,192,-1
